Measurements reported in ChEMBL document CHEMBL1157638, “Fluorescent epigenetic small molecule induces expression of the tumor suppressor ras-association domain family 1A and inhibits human prostate xenograft” (J Med Chem, 2010).
The source made the active and inactive calls. The calls are words filed in the database; no cut-off is given here.

Experiments:
[1] = Growth inhibition of human […] cells assessed as cell growth at 100 nM relative to untreated control; format: functional; settings: read-out: Activity
SR [2] = assay: Growth inhibition of human SR cells assessed as cell growth at 100 nM relative to untreated control; format: functional; settings: read-out: Activity
MCF7 = assay: Growth inhibition of human MCF7 cells assessed as cell growth at 100 nM relative to untreated control; format: functional; settings: read-out: Activity
T47D [3] = assay: Growth inhibition of human T47D cells assessed as cell growth at 100 nM relative to untreated control; format: functional; settings: read-out: Activity
NCI-H460 = assay: Growth inhibition of human NCI-H460 cells assessed as cell growth at 1 uM relative to untreated control; format: functional; settings: read-out: Activity
COLO 205 = assay: Growth inhibition of human COLO205 cells assessed as cell growth at 1 uM relative to untreated control; format: functional; settings: read-out: Activity
NCI-H322M = assay: Growth inhibition of human NCI-H322M cells assessed as cell growth at 1 nM relative to untreated control; format: functional; settings: read-out: Activity
SW-620 [4] = assay: Growth inhibition of human SW620 cells assessed as cell growth at 1 nM relative to untreated control; format: functional; settings: read-out: Activity
Malme-3M = assay: Growth inhibition of human MALME-3M cells assessed as cell growth at 1 nM relative to untreated control; format: functional; settings: read-out: Activity
SK-MEL-2 = assay: Growth inhibition of human SK-MEL-2 cells assessed as cell growth at 1 nM relative to untreated control; format: functional; settings: read-out: Activity
UACC-257 = assay: Growth inhibition of human UACC257 cells assessed as cell growth at 1 nM relative to untreated control; format: functional; settings: read-out: Activity
T47D [5] = assay: Growth inhibition of human T47D cells assessed as cell growth at 1 nM relative to untreated control; format: functional; settings: read-out: Activity
SR [6] = assay: Growth inhibition of human SR cells assessed as cell growth at 10 nM relative to untreated control; format: functional; settings: read-out: Activity
A549 [7] = assay: Growth inhibition of human A549 cells assessed as cell growth at 10 nM relative to untreated control; format: functional; settings: read-out: Activity
HOP-62 [8] = assay: Growth inhibition of human HOP62 cells assessed as cell growth at 10 nM relative to untreated control; format: functional; settings: read-out: Activity
In short: (§1)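 Run externally at the National Cancer Institute as a 59-cell-line panel screen, with concentrations up to 100 μM. Growth was scored relative to control, where negative growth or total cell kill was possible. Data are in the Supporting Information.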

NCI-H226 = assay: Growth inhibition of human NCI-H226 cells assessed as cell growth at 10 nM relative to untreated control; format: functional; settings: read-out: Activity
SN12C = assay: Growth inhibition of human SN12C cells assessed as cell growth at 1 uM relative to untreated control; format: functional; settings: read-out: Activity
MDA-MB-231 = assay: Growth inhibition of human MDA-MB-231 cells assessed as cell growth at 1 uM relative to untreated control; format: functional; settings: read-out: Activity
T47D [9] = assay: Growth inhibition of human T47D cells assessed as cell growth at 1 uM relative to untreated control; format: functional; settings: read-out: Activity
HOP-62 [10] = assay: Growth inhibition of human HOP62 cells assessed as cell growth at 10 uM relative to untreated control; format: functional; settings: read-out: Activity; in short: as §1
NCI-H23 = assay: Growth inhibition of human NCI-H23 cells assessed as cell growth at 10 uM relative to untreated control; format: functional; settings: read-out: Activity
HCT-116 [11] = assay: Growth inhibition of human HCT116 cells assessed as cell growth at 10 uM relative to untreated control; format: functional; settings: read-out: Activity; in short: as §1
U-251 = assay: Growth inhibition of human U251 cells assessed as cell growth at 10 uM relative to untreated control; format: functional; settings: read-out: Activity
OVCAR-8 = assay: Growth inhibition of human OVCAR8 cells assessed as cell growth at 10 uM relative to untreated control; format: functional; settings: read-out: Activity
786-0 = assay: Growth inhibition of human 786-0 cells assessed as cell growth at 10 uM relative to untreated control; format: functional; settings: read-out: Activity
A498 = assay: Growth inhibition of human A498 cells assessed as cell growth at 10 uM relative to untreated control; format: functional; settings: read-out: Activity
ACHN = assay: Growth inhibition of human ACHN cells assessed as cell growth at 10 uM relative to untreated control; format: functional; settings: read-out: Activity
T47D [12] = assay: Growth inhibition of human T47D cells assessed as cell growth at 10 uM relative to untreated control; format: functional; settings: read-out: Activity
K562 = assay: Growth inhibition of human K562 cells; format: functional
MOLT-4 = assay: Growth inhibition of human MOLT4 cells; format: functional
SW-620 [13] = assay: Growth inhibition of human SW620 cells; format: functional
MDA-MB-435 = assay: Growth inhibition of human MDA-MB-435 cells; format: functional; settings: read-out: LC50 (the source's name)
UACC-62 = assay: Growth inhibition of human UACC62 cells; format: functional
PC-3 [14] = assay: Growth inhibition of human PC3 cells after 24 hrs by trypan blue exclusion method; format: functional; settings: PC-3, 24 h
In short: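 PC-3 cells grown in phenol red-free IMEM with 10% FBS, 2 mM glutamine and penicillin/streptomycin at 37 °C, 5% CO2. Seeded in triplicate at 1.5 × 10⁴ cells/well. After 24 h, treated with DMSO vehicle or 1, 5, 15, 30 or 60 μM compound for 24 h. Cells trypsinized, stained with 0.4% trypan blue, and live and dead cells counted by hemocytometer. Mean ± SEM of three independent observations.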

PC-3 [15] = assay: […] in RASSF1A gene expression in human PC3 cells at 5 uM after 3 days hrs by RT-PCR; format: functional, cell-based
[16] = biological target: DNA (cytosine-5)-methyltransferase 3B (Homo sapiens) (UniProt Q9UBC3); assay: Binding affinity to DNMT3b in human PC3 cells cytoplasm at 5 uM after 1 hr by antibody staining; format: cell-based; settings: PC-3
In short: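 PC-3 cells were plated overnight on fibronectin/[…]-coated slides and treated with 5 μM compound or DMSO for 1-6 h. Cells were PBS-washed, fixed in 4% formaldehyde, and stained with propidium iodide (nuclei) and anti-DNMT3a or anti-DNMT3b antibody. The compound was excited at 725 nm by multiphoton laser and imaged through a 500-550 nm filter by confocal microscopy.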

[17] = Therapeutic index, ratio of toxic dose in BALB/c mouse to antitumor dose in human PC3 cells xenografted BALB/c mouse; format: cell-based, PC-3; settings: in vivo, read-out: TI
A549 [18] = assay: Growth inhibition of human A549 cells assessed as cell growth at 1 nM relative to untreated control; format: functional; settings: read-out: Activity
HOP-92 = assay: Growth inhibition of human HOP92 cells assessed as cell growth at 1 nM relative to untreated control; format: functional; settings: read-out: Activity; in short: as §1
CAKI-1 = assay: Growth inhibition of human Caki1 cells; format: functional; in short: as §1
HCT-116 [19] = assay: Growth inhibition of human HCT116 cells assessed as cell growth at 10 nM relative to untreated control; format: functional; settings: read-out: Activity; in short: as §1
NCI/ADR-RES = assay: Growth inhibition of human NCI/ADR-RES cells assessed as cell growth at 10 nM relative to untreated control; format: functional; settings: read-out: Activity
[20] = read-out: LC50 (the source's name)

Question: Which results are given for COc1ccc2c(c1)[nH]c1c(C)c(OS(=O)(=O)c3cccc4c(N(C)C)cccc34)ccc12?
Answer: growth at 0.1 µM [1]: 90%; growth at 0.1 µM (SR [2]): 95%; growth at 0.1 µM (MCF7): 81%; growth at 0.1 µM (T47D [3]): 82%; growth at 1 µM (NCI-H460): 9%; growth at 1 µM (COLO 205): 23%; growth at 0.001 µM (NCI-H322M): 98%; growth at 0.001 µM (SW-620 [4]): 103%; growth at 0.001 µM (Malme-3M): 93%; growth at 0.001 µM (SK-MEL-2): 115%; growth at 0.001 µM (UACC-257): 100%; growth at 0.001 µM (T47D [5]): 95%; growth at 0.01 µM (SR [6]): 91%; growth at 0.01 µM (A549 [7]): 97%; growth at 0.01 µM (HOP-62 [8]): 111%; growth at 0.01 µM (NCI-H226): 88%; growth at 1 µM (SN12C): 51%; growth at 1 µM (MDA-MB-231): 49%; growth at 1 µM (T47D [9]): 15%; growth at 10 µM (HOP-62 [10]): 35%; growth at 10 µM (NCI-H23): 8%; growth at 10 µM (HCT-116 [11]): 5%; growth at 10 µM (U-251): 14%; growth at 10 µM (OVCAR-8): 24%; growth at 10 µM (786-0): 6%; growth at 10 µM (A498): -4%; growth at 10 µM (ACHN): 21%; growth at 10 µM (T47D [12]): 2%; GI50 (K562): 3.01 µM; TGI (K562): > 100 µM; CC50 (K562; [20]): > 100 µM; GI50 (MOLT-4): 4.19 µM; TGI (MOLT-4): > 100 µM; CC50 (MOLT-4; [20]): > 100 µM; GI50 (SW-620 [13]): 4.32 µM; TGI (SW-620 [13]): > 100 µM; CC50 (SW-620 [13]; [20]): > 100 µM; CC50 (MDA-MB-435): > 100 µM; GI50 (UACC-62): 3.39 µM; TGI (UACC-62): > 100 µM; CC50 (UACC-62; [20]): > 100 µM; GI50 (PC-3 [14]): 1.5 µM; Activity (PC-3 [15]): Active; Activity [16]: Active; selectivity ratio [17]: > 55; growth at 0.001 µM (A549 [18]): 101%; growth at 0.001 µM (HOP-92): 101%; GI50 (CAKI-1): 27.5 µM; TGI (CAKI-1): > 100 µM; CC50 (CAKI-1; [20]): > 100 µM; growth at 0.01 µM (HCT-116 [19]): 106%; growth at 0.01 µM (NCI/ADR-RES): 111%
